# What was measured:
# Assay type in all cases: functional
# Mus musculus [1] = assay: Trypanocidal Activity at I.C.E. value 0.43 when administered perorally.
# Mus musculus [2] = assay: Trypanocidal Activity at I.C.E. value 0.32 when administered subcutaneously.
# Summary of the method: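 Blood-stage T. rhodesiense infection came from a standard inoculum lethal to all untreated mice. Drug was given by subcutaneous injection to groups of five mice. Survival beyond 30 days counted as cure. […] Sub-curative doses scored 0, and data were normalized at each dose.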
# Mus musculus [3] = assay: Trypanocidal Activity at I.C.E. value 0.61 when administered perorally.
# Mus musculus [4] = assay: Trypanocidal Activity at I.C.E. value 0.81 when administered subcutaneously.
# Summary of the method: (§1)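 Mice, in groups of five per dose, were given a standard inoculum of blood-stage T. rhodesiense that is lethal to all untreated controls, then dosed subcutaneously. Usually 11 dose levels were used (2^n × 0.42 mg/kg).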
# Mus musculus [5] = assay: Trypanocidal Activity at I.C.E. value 0.89 when administered subcutaneously.; summary of the method: as §1
# [6] = system: Trypanosoma brucei rhodesiense; assay: In Vitro measurement of inhibition of thymidine uptake in cell culture of Trypanosoma rhodesiense; settings: read-out: ID50 (the source's name)
# Summary of the method: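 Parasites harvested from infected rats and incubated 3 h across a drug concentration series, usually 0.1–100 µg/mL. Incorporation of radiolabeled thymidine measured. ID50 is the concentration (µg/mL) producing 50% inhibition.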
# [7] = system: Trypanosoma brucei rhodesiense; assay: In Vitro measurement of inhibition of leucine uptake in cell culture of Trypanosoma rhodesiense; settings: read-out: ID50 (the source's name)
# Summary of the method: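 Trypanosomes harvested from infected rats, cultured 3 h with several concentrations of drug, usually 0.1–100 µg/mL. Radiolabeled L-leucine uptake measured. ID50 is the concentration in µg/mL giving 50% inhibition of incorporation.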
# Mus musculus [8] = assay: Trypanocidal Activity at I.C.E. value 0.93 when administered subcutaneously.; summary of the method: as §1
smiles,measurement,setting,value
Br.C[n+]1c(-c2ccc(/C=N/NC(=N)N)cc2)c(Br)n2ccccc21.[Br-],CD50,Mus musculus [1],26 mg/kg
same,CD50,Mus musculus [2],1.6 mg/kg
Br.Cc1ccc2n(c1)cc(COc1ccc(/C=N/NC(=N)N)cc1)[n+]2C.[Br-],CD50,Mus musculus [3],6.6 mg/kg
same,CD50,Mus musculus [4],0.2 mg/kg
C[n+]1c(/C=C/c2ccc(/C=N/NC(=N)N)cc2)cn2ccccc21.Cc1ccc(S(=O)(=O)O)cc1.Cc1ccc(S(=O)(=O)[O-])cc1,CD50,Mus musculus [5],0.1 mg/kg
same,IC50,[6],2.7 µg/mL
same,IC50,[7],9.3 µg/mL
CCSc1ccc2n(c1)cc(-c1ccc(/C=N/NC(=N)N)cc1)[n+]2C.Cc1ccc(S(=O)(=O)O)cc1.Cc1ccc(S(=O)(=O)[O-])cc1,CD50,Mus musculus [8],0.1 mg/kg

# Source: ChEMBL document CHEMBL1124947, “Cationic antiprotozoal drugs. Trypanocidal activity of 2-(4'-formylphenyl)imidazo[1,2-a]pyridinium guanylhydrazones and related derivatives of quaternary heteroaromatic compounds” (J Med Chem, 1990)
